Measured values of several laboratories.
Lines come from different studies, so protocols differ.
Target: Tyrosine-protein kinase BTK (BTK, Homo sapiens, UniProt Q06187)

CCN1CCN(Cc2ccc(C(=O)Nc3ccc(C)c(Oc4ccc5c(c4)CC(=O)N5)c3)cc2C(F)(F)F)CC1  remaining binding (binding; competition with immobilised ligand; 1 µM): 100%
O=C(c1ccc(Nc2ncc(Cl)c(-c3ccc(Cl)s3)n2)cc1)N1CCC(N2CCCC2)CC1  remaining binding (binding; competition with immobilised ligand; 1 µM): 64%
O=C1CCc2cc(Nc3cc(OC4CCOCC4)c([N+](=O)[O-])cc3Cl)ccc2N1  remaining binding (cell-free assay; competition with immobilised ligand; 1 µM): 100%
c1cnn2ncc(-c3ccnc(N4CCC45COC5)n3)c2c1  remaining binding (binding; 1 µM): 89%
O=C(N1CCS(=O)(=O)CC1)N1C[C@H](c2ccc(OC(F)(F)F)cc2)C[C@H](c2nc(C3CC3)no2)C1  remaining binding (cell-free assay; competition with immobilised ligand; 1 µM): 100%
Cc1ccc(-n2nc(C(C)(C)C)cc2NC(=O)Nc2ccc(-n3c(N)c(C(N)=O)c4nc5ccc(NCCCN)cc5nc43)cc2)cc1  remaining binding (cell-free assay; competition with immobilised ligand; 1 µM): 3.3%
O=C(O)[C@@H]1[C@@H](Cn2nnc3ccccc3c2=O)CC[C@H]1C(=O)c1ccc(OCCC2CCOCC2)cc1  remaining binding (cell-free assay; competition with immobilised ligand; 1 µM): 100%
CN(c1nccc(-c2cnn3ncccc23)n1)C1CC1  remaining binding (binding; 1 µM): 100%
O=C(Nc1cccnn1)N1CCC(=Cc2cccc(Oc3ccc(C(F)(F)F)cn3)c2)CC1  remaining binding (cell-free assay; competition with immobilised ligand; 1 µM): 100%
COc1cnc(Nc2cccc(S(N)(=O)=O)c2)nc1N1CCN(c2ccccc2)CC1  remaining binding (binding; competition with immobilised ligand; 1 µM): 80%
O=C(c1ccc(Nc2ncc(Cl)c(-c3cc4ccccc4s3)n2)cc1)N1CCC(N2CCCC2)CC1  remaining binding (binding; competition with immobilised ligand; 1 µM): 63%
O=C(Nc1c[nH]nc1C(=O)NC1CCNCC1)c1cc(F)cc(F)c1  remaining binding (binding; competition with immobilised ligand; 1 µM): 100%
C[C@@H]1CN(c2ccc3ncc(-c4ccc5[nH]nc(C6CC6)c5c4)n3n2)C[C@H](C)O1  remaining binding (binding; competition with immobilised ligand; 0.5 µM): 89%
O=C(Nc1cccnn1)N1CC(C/C=C/c2cncc(Oc3ccc(C(F)(F)F)cn3)n2)C1  remaining binding (cell-free assay; competition with immobilised ligand; 1 µM): 59%
C[C@@H]1CCN(c2nccc(-c3cnn4ncccc34)n2)C1  remaining binding (binding; 1 µM): 90%
CN(c1ccnc(CNc2nc(Nc3ccc4c(c3)CC(=O)N4)ncc2C(F)(F)F)n1)S(C)(=O)=O  remaining binding (cell-free assay; competition with immobilised ligand; 1 µM): 63%
Cc1cnn2ncc(-c3ccnc(N(C)C)n3)c2c1  remaining binding (binding; 1 µM): 91%
N#Cc1ccccc1CSc1nnc2c(n1)[nH]c1ccccc12  remaining binding (binding; competition with immobilised ligand; 10 µM): 100%
N[C@@H]1CCN(c2nccc(-c3cnn4ncccc34)n2)C1  remaining binding (binding; 1 µM): 100%
CC(C)(C)c1ccc(-c2nc(CBr)nn2-c2cccc(O)c2)cc1  remaining binding (cell-free assay; competition with immobilised ligand; 10 µM): 83%
CN(C)c1nccc(-c2cnn3ncccc23)n1  remaining binding (binding; 1 µM): 85%
O=C(NCCCN1CCOCC1)c1ccc(Nc2ncc(Cl)c(-c3ccc(Cl)s3)n2)cc1  remaining binding (binding; competition with immobilised ligand; 1 µM): 100%
Cc1nc(C2CCN(C(=O)c3ccc(OC(F)(F)F)cc3N)CC2)c2ncc(N3CCN(C)CC3)cc2n1  remaining binding (cell-free assay; competition with immobilised ligand; 1 µM): 87%
CN(CCCC(F)(F)F)c1nccc(-c2cnn3ncccc23)n1  remaining binding (binding; 1 µM): 100%
